Source: PubChem
NR2E3 ag-1: NR2E3 agonists in two-hybrid cells, primary screen, cell-based, luminescence, CHO-S, Gal4-NCOR/VP16-NR2E3; AID 602229, 2012; inhibition of corepressor binding, % at 3.98 µM; Photoreceptor-specific nuclear receptor (Homo sapiens), Q9Y5X4; luciferase; hit rate 0.35% among 360,000;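 active = inhibition above the mean of all tested compounds plus 3 SD, cut at about 70% in these data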;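 also: 0% = DMSO with NR2E3 transfected cells and 100% = cells lacking NR2E3 construct; higher means lower luciferase signal from less NR2E3 corepressor binding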
GASC-1 inh: inhibitors of GASC-1 histone demethylase, primary screen, biochemical, fluorescence, DELFIA europium; inhibition, % at 2.35 µM; Lysine-specific demethylase 4C (Homo sapiens), Q9H3R0; GST-JMJD2C(1-420) H3K9me3 demethylation; hit rate 0.069% among 330,000;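 active = more than half of a compound's replicate wells show inhibition beyond 50%, single wells judged on their own value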;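 also: signal counts dimethyl H3K9 product captured on neutravidin plate; 0% = median of DMSO wells and 100% = 0.3 times that DMSO median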
Furin inh: human furin inhibitors, primary screen, biochemical, fluorescence intensity; P09958; purified furin, fluorogenic substrate cleavage; inhibition, % at 20 µM or 30 µM; hit rate 0.061% among 220,000; in the data active = inhibition above about 25%
NR2E3 ag-2: inhibitors of NR2E3-RetCOR corepressor binding, primary screen, NR2E3 agonist project, biochemical, TR-FRET, GST-NR2E3, biotin-RetCOR. hit rate 0.12% among 320,000. inhibition of corepressor binding, % at 4.78 µM. Photoreceptor-specific nuclear receptor (Homo sapiens), Q9Y5X4. 1536-well;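 active = percent inhibition above the cutoff of mean plus 3 SD of all tested compounds, set per screening campaign, cut at about 20% in these data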;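 also: 0% = DMSO wells and 100% = biotin wells as full block of FRET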
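Test system: GST-NR2E3 and biotin-RetCOR proteins | Quantity: 1.35 nM GST-tagged NR2E3 final | Medium: Tris pH 7.5 | Also added: 7 nM biotin-RetCOR | Dosing: Compound at 4.8 µM, single dose | Timing: 5 h at 4 °C | Detection: Time-resolved FRET | Read-out basis: Percent inhibition | Benchmarks: Biotin wells as high control, 0.6% DMSO wells as low control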
EP2 modulator: EP2 receptor modulators, cAMP readout, primary screen, cell-based, HTRF cAMP, PGE2 stimulation | EP2-expressing cells, cAMP HTRF FRET, PGE2 co-stimulation | induction, % at 25 µM | hit rate 0.83% among 260,000 | AID 940, 2007;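 active = compounds whose cAMP rise, as percent of the full-agonist control response, exceeds 60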;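 also: rat C6 glioma line stably carrying human EP2 under a CMV promoter; the protocol text gives 20 µM as final concentration; 100% = response of wells given 1 µM PGE2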
Target sequence (P43116 whole entry, looked up): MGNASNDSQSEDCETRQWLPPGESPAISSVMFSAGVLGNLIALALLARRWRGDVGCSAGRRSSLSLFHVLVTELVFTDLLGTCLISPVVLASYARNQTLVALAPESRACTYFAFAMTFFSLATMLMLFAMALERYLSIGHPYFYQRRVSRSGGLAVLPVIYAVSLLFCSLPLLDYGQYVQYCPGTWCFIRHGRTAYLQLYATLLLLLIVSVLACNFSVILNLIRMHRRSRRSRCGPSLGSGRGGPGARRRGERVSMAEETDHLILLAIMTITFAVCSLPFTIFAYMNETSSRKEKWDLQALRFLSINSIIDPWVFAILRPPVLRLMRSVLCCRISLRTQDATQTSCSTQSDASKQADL
EP2 antag: human EP2 receptor antagonists, primary screen, TR-FRET cAMP, C6 glioma cells; Prostaglandin E2 receptor EP2 subtype (Homo sapiens), P43116; C6 glioma cells expressing human EP2; cells stimulated with saturating PGE2; inhibition, % at 25 µM; hit rate 0.52% among 260,000; AID 1422, 2008;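 active = percent inhibition above 40 after rounding to a whole number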;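 also: rat C6 glioma host cells with rolipram phosphodiesterase inhibitor present; the protocol text gives 20 µM as final concentration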
NR2E3 ag conf: NR2E3 agonist confirmation in cells, cell-based, luminescence, CHO-S two-hybrid. shares compounds with NR2E3 ag-1. CHO-S mammalian two-hybrid NR2E3-NCOR, luciferase luminescence. inhibition, % at 3.98 µM. hit rate 51% among 2,300;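 active = average inhibition above a cutoff equal to the mean inhibition of all tested compounds plus one SD, cut at about 70% in these data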;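 also: 0% = DMSO in NR2E3 cells and 100% = DMSO in cells lacking NR2E3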
VP16 counter: GAL4-VP16 reporter modulators, confirmation, counter-screen for NR2E3 agonist project, cell-based, luminescence, CHO-S, high throughput | shares compounds with NR2E3 ag-1 | CHO-S GAL4-VP16 luciferase reporter | inhibition, % at 3.98 µM | hit rate 29% among 2,300 | AID 624379, 2012;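 active = mean inhibition above a cutoff equal to the average over all tested compounds plus one standard deviation, cut at about 70% in these data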;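 also: luciferase from a UAS reporter driven by GAL4-VP16 transactivation; 0% = DMSO with VP16-transfected cells and 100% = DMSO with cells lacking VP16; higher means less reporter light so more repression of VP16 activity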
Starred values were filed as active, the others as inactive; . = no result given. Hits are enriched below; roughly 1.3% of the tested compounds scored in any of these assays.

SMILES	NR2E3 ag-1	GASC-1 inh	Furin inh	NR2E3 ag-2	EP2 modulator	EP2 antag	NR2E3 ag conf	VP16 counter
CCN(Cc1ccccc1)C(c1cc2cc(OC)c(OC)cc2[nH]c1=O)c1nnnn1C(C)(C)CC (stereo unspecified)	.	.	.	.	41.3	9.7	.	.
Cc1nc2ccc(NC(=O)c3cc(S(=O)(=O)N(C)c4ccccc4)ccc3Cl)cc2s1	80.0*	2.5	-19.8	0.5	-8.9	11.0	91.0*	80.4*
CN(C1CCCCC1)C(c1ccc(F)cc1)c1nnnn1C1CCCCC1 (stereo unspecified)	.	.	.	.	41.7	8.6	.	.
CCc1ccc2[nH]c(=O)c(CN(Cc3cccnc3)C(=S)Nc3ccccc3)cc2c1	.	.	.	.	-27.0	20.5	.	.
CC(C)c1ccc(-c2nc3ccccc3s2)cc1	87.6*	-3.6	-20.0	3.2	-21.5	7.0	71.3*	58.1
COc1ccccc1NC(=S)N1CCC(c2nc3ccccc3s2)CC1	.	.	.	.	-71.8	13.6	.	.
CC(=O)Nc1ccc(SCC(=O)c2cc(C)n(-c3ccccc3)c2C)cc1	55.5	7.8	-8.5	-0.4	17.6	11.4	64.1	-7.9
COc1ccc(CNc2oc(-c3cccc4ccccc34)nc2C#N)cc1	-26.1	0.3	-14.6	1.0	-35.0	9.1	.	.
Cc1cc(NS(=O)(=O)c2ccc(NC(=O)CCC(=O)O)cc2)no1	.	.	.	.	-3.8	3.9	.	.
Cc1c(C(=O)Nc2ccccc2)sc2ncn(C(C)C(=O)OC(C)C)c(=O)c12 (stereo unspecified)	.	.	.	.	-20.6	3.9	.	.
Cc1ccccc1OCc1n[nH]c(=S)n1Cc1ccccc1	-25.5	-7.8	-17.9	2.2	19.4	2.8	.	.
COc1ccc(/C=N/N=C2\CC3CCC2(C)C3(C)C)cc1O (stereo unspecified)	74.2*	43.3	-17.0	-2.2	15.9	8.0	-2.8	1.7
Cc1cccc(OCc2nnc(SCC(=O)N3c4ccccc4Sc4ccccc43)n2C)c1C	.	.	.	.	32.5	7.4	.	.
CC1=C(C#N)CCC(=O)N1Cc1c(F)cccc1Cl	6.5	-11.8	-20.9	1.6	22.7	5.1	.	.
CCOc1ccc(C2/C(=C(\O)c3ccc(OC)c(OC)c3)C(=O)C(=O)N2c2cc(C)on2)cc1OC (stereo unspecified)	3.8	-1.8	-0.1	1.8	30.9	14.7	.	.
Nc1ncnc2c(C3OC(CO)C(O)C3O)c[nH]c12 (stereo unspecified)	102.9*	.	.	.	.	.	100.6*	99.4*
Cc1cc(OCc2cc(C(=O)N3CCN(C)C(=O)[C@@H]3C)no2)cc(C)c1Cl	47.7	0.4	.	-0.7	.	.	47.2	20.0
Nc1ccc(-c2nnn(CC(=O)NC3CCCC3)n2)cc1	.	.	.	.	-18.0	14.8	.	.
CN=C1Sc2nc3c(C)cc(C)cc3cc2CN1CC1CCCO1 (stereo unspecified)	.	.	.	.	34.2	19.2	.	.
CC1Cc2cc(S(=O)(=O)NCCc3ccccc3)ccc2N1C(=O)C1CC1 (stereo unspecified)	49.9	1.2	.	-1.4	.	.	71.3*	57.5
O=C(O)CCSc1nnc(-c2ccc3c(c2)OCO3)o1	52.8	6.5	-14.6	1.9	5.9	6.7	30.2	39.8
